3 compounds from ChEMBL document CHEMBL3826877, “Fatty Acid Amide Hydrolase (FAAH), Acetylcholinesterase (AChE), and Butyrylcholinesterase (BuChE): Networked Targets for the Development of Carbamates as Potential Anti-Alzheimer's Disease Agents” (J Med Chem, 2016) can be followed below.

Data set [1] has as its target T1, Fatty-acid amide hydrolase 1 (Rattus norvegicus, UniProt P97612).
T1 sequence (P97612 whole entry): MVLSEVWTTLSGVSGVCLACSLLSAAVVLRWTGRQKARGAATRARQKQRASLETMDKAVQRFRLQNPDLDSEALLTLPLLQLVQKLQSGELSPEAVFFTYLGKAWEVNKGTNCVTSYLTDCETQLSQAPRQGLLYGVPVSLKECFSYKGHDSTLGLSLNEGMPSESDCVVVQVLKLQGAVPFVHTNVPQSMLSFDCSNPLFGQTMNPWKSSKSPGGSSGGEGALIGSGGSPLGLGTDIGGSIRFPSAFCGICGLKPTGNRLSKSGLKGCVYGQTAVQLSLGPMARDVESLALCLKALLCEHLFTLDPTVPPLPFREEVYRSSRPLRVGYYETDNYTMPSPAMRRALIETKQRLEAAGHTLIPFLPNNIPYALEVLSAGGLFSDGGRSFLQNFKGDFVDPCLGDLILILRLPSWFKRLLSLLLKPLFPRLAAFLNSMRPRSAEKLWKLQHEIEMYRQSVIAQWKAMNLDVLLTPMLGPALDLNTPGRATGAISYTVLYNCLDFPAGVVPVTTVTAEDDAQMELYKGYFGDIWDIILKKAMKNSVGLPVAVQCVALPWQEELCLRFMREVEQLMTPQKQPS
Put plainly: Inhibition of FAAH in rat brain membrane using N-arachidonoyl-[14C]-ethanolamine as substrate incubated for 30 mins by scintillation counting method. In kind it is cell membranes. In short, it runs like this:
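Rat brain 10,000 x g membrane fraction (70 µg/sample) co-incubated with compound and [14C]-AEA diluted with unlabelled AEA in 50 mM Tris-HCl, pH 9.00-10.00, 37 °C, 30 min. Released [14C]-ethanolamine measured by scintillation of the aqueous phase after CHCl3/MeOH 1:1 extraction.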

The target of data set [2] is T2, Cholinesterase (Homo sapiens, UniProt P06276). Put plainly: Inhibition of human serum BuChE using butyrylthiocholine iodide as substrate preincubated for 20 mins followed by substrate addition by Ellman's method. In short, it runs like this: (§1)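 Ellman assay at 37 °C in 0.1 M phosphate pH 8.0 with 340 µM DTNB, 0.02 U/mL enzyme and 550 µM thiocholine substrate. Enzyme and inhibitor preincubated before substrate: AChE 120 min (one compound 60 min), BuChE 15 or 20 min depending on N-substituent. Non-enzymatic blanks run. […] IC50 by linear regression of % inhibition vs log concentration. Mean of 2-3 independent runs in duplicate.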
A general note: Ellman's reagent forms a yellow product with free thiols.

For data set [3], the target named is T1, Fatty-acid amide hydrolase 1. Put plainly: Inhibition of FAAH in rat brain membrane using N-arachidonoyl-[14C]-ethanolamine as substrate preincubated for 20 mins followed by substrate addition measured after 30 mins by scintillation counting method. In kind it is cell membranes. Put shortly:
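Compound preincubated 20 min at 37 °C with rat brain 10,000 x g membranes (70 µg/sample), then [14C]-AEA (diluted with AEA) added in 50 mM Tris-HCl pH 9.00-10.00, 37 °C, 30 min. [14C]-ethanolamine counted by scintillation after CHCl3/MeOH 1:1 extraction.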

In data set [4] the target is T3, Acetylcholinesterase (Homo sapiens, UniProt P22303). Put plainly: Inhibition of recombinant human AChE expressed in HEK293 cells using acetylthiocholine iodide as substrate preincubated for 120 mins followed by substrate addition by Ellman's method. In short, it runs like this: as §1
The subject of data set [5] is SH-SY5Y. Put plainly: Cytotoxicity against human SH-SY5Y assessed as reduction in cell viability at 1 to 25 uM after 24 hrs by MTT assay. In kind it is cell-based. In short, it runs like this:
(§2)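 SH-SY5Y neuroblastoma cells grown in DMEM with 2 mM L-glutamine, penicillin/streptomycin and 10% FBS. Cells seeded and cultured overnight at 37°C, 5% CO2. Compounds in DMSO (final under 0.1%) added for 24 h. MTT 0.5 mg/mL added for 3 h, formazan taken up in isopropanol, absorbance read at 620 nm. Viability given relative to vehicle. Three independent experiments in quadruplicate.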
Background: Tetrazolium dyes change colour on reduction, which living cells bring about.

In data set [6] the test system is SH-SY5Y. Put plainly: Cytotoxicity against human SH-SY5Y assessed as reduction in cell viability at 50 uM after 24 hrs by MTT assay. The class given is cell-based. In short, it runs like this: as §2
For data set [7], the target named is T2, Cholinesterase. Put plainly: Inhibition of human serum BuChE using butyrylthiocholine iodide as substrate preincubated for 15 mins followed by substrate addition by Ellman's method. In short, it runs like this: as §1
In data set [8] the target is T2, Cholinesterase. Put plainly: Inhibition of human serum BuChE assessed as enzyme carbamoylation using butyrylthiocholine iodide as substrate preincubated with enzyme followed by substrate addition by Ellman's method. Particulars: TDE = time-dependent effect.
The target of data set [9] is T3, Acetylcholinesterase. Put plainly: Inhibition of recombinant human AChE expressed in HEK293 cells assessed as pseudo-first order rate constant for enzyme carbamoylation using acetylthiocholine iodide as substrate preincubated for 15 to 120 mins followed by substrate addition by Ellman's method. In short, it runs like this: (§3)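 Stopped-time assay at pH 8.0, 37 °C, five inhibitor concentrations. AChE: 16.7-167.5 nM, residual activity read at 15, 30, 60, 90 and 120 min. BuChE: 0.46-4.58 nM, read at […], 2, 5, 10, 15 and 30 min. Activities corrected against an uninhibited control at each time. R = R0·exp(−kobs·t)+R∞ fitted to give kobs. k3 obtained from a double-reciprocal plot of kobs vs [I].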

Data set [10] concerns the target T3, Acetylcholinesterase. Put plainly: Inhibition of recombinant human AChE expressed in HEK293 cells assessed as enzyme carbamoylation using acetylthiocholine iodide as substrate preincubated with enzyme followed by substrate addition by Ellman's method. The conditions noted are these: TDE = time-dependent effect.
Data set [11] deals with T2, Cholinesterase. Put plainly: Inhibition of human serum BuChE assessed as pseudo-first order rate constant for enzyme carbamoylation using butyrylthiocholine iodide as substrate preincubated for 2 to 30 mins followed by substrate addition by Ellman's method. In short, it runs like this: as §3
In data set [12] the target is T3, Acetylcholinesterase. Put plainly: Inhibition of recombinant human AChE expressed in HEK293 cells using acetylthiocholine iodide as substrate preincubated for 60 mins followed by substrate addition by Ellman's method. Put shortly:
as §1

The target of data set [13] is T1, Fatty-acid amide hydrolase 1. Put plainly: Inhibition of FAAH in rat brain membrane at pH 9 using N-arachidonoyl-[14C]-ethanolamine as substrate preincubated for 10 mins followed by substrate addition measured after 30 mins by scintillation counting method. In kind it is cell membranes. Put shortly: (§4)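 Rat brain 10,000 x g membrane fraction (70 µg/sample) in 50 mM Tris-HCl at pH 9.0 or 7.4, preincubated 10 min with compound. [14C]-AEA diluted with AEA then added, reaction run at 37 °C. [14C]-ethanolamine in the aqueous phase after CHCl3/MeOH 1:1 extraction counted by scintillation.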

Data set [14] relates to SH-SY5Y. Put plainly: Cytotoxicity against human SH-SY5Y assessed as reduction in cell viability at 1 to 50 uM after 24 hrs by MTT assay. In kind it is cell-based. In short, it runs like this: as §2
In data set [15] the target is T1, Fatty-acid amide hydrolase 1. Put plainly: Inhibition of FAAH in rat brain membrane at pH 7.4 using N-arachidonoyl-[14C]-ethanolamine as substrate preincubated for 10 mins followed by substrate addition measured after 30 mins by scintillation counting method. The class given is cell membranes. In short, it runs like this: as §4

The structures appear in SMILES notation.

T2 sequence (P06276 whole entry): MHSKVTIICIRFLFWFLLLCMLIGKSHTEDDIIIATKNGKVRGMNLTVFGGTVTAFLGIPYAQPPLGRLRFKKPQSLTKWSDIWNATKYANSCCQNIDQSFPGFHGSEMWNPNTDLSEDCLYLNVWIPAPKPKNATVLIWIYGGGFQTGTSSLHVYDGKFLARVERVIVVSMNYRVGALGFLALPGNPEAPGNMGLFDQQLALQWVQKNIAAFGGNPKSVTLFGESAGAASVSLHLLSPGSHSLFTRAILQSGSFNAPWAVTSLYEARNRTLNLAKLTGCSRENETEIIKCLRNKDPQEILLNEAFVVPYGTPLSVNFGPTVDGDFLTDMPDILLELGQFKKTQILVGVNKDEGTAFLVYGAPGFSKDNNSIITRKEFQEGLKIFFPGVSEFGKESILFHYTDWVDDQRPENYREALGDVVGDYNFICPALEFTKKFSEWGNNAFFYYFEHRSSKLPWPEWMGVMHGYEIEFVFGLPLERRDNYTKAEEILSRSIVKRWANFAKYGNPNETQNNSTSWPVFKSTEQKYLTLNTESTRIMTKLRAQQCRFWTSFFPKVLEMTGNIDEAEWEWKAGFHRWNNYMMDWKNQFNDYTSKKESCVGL
T3 sequence (P22303 whole entry): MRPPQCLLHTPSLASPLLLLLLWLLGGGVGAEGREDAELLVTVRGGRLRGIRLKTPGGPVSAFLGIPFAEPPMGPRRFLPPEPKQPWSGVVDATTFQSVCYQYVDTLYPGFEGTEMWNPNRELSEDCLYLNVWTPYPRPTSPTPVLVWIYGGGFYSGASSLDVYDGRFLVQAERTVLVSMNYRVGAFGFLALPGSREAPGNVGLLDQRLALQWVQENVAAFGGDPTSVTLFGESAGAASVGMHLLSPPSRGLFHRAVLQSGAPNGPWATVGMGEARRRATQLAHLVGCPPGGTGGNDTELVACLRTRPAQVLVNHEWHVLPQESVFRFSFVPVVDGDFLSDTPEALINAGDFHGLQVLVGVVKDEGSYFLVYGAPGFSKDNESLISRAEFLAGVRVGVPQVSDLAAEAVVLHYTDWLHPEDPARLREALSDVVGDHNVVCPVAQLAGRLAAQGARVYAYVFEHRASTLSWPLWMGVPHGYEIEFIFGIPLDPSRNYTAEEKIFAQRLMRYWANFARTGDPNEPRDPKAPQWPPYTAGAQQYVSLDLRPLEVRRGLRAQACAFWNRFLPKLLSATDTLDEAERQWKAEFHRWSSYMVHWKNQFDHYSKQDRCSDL

With `CCCCCCCNC(=O)Oc1cccc(CN(C)CCCOc2ccc3ccc(=O)oc3c2)c1`, the IC50 in data set [1] is 161 nM; on Cholinesterase [2], 1.36 nM; in [3], 28.5 nM; on Acetylcholinesterase [4] it was 37.4 nM. Moreover, the Activity result in the data set on SH-SY5Y [5] is listed as “Non-toxic”; in the data set on SH-SY5Y [6], “Toxic”.

`CCCCCCc1ccc(NC(=O)Oc2cccc(CN(C)CCCOc3ccc4ccc(=O)oc4c3)c2)cc1`: the IC50 was > 50000 nM in data set [1], 32.1 nM against Cholinesterase [7], > 50000 nM in data set [3] and 3800 nM at Acetylcholinesterase [12]. Moreover, the inhibition result at Cholinesterase [8] and at Acetylcholinesterase [10] was “tde” throughout. The K on Acetylcholinesterase [9] is 0.203 min⁻¹; at Cholinesterase [11], 0.461 min⁻¹.

Take `CN(CCCOc1ccc2ccc(=O)oc2c1)Cc1cccc(OC(=O)NCCCCCc2ccccc2)c1`: the inhibition entry on Cholinesterase [8] and at Acetylcholinesterase [10] was “tde” throughout. The results for the IC50 in data set [13] and in data set [15] were 183 nM and 4100 nM, respectively. The Activity result with SH-SY5Y [14] was “Non-toxic”.

What is called IC50 is the concentration that inhibits the measured activity by half.
